# Assay results: publication PMC9435035 (ACS Omega, 2022)
# How the values were obtained:
# [1] = target: α-glucosidase (Saccharomyces cerevisiae, UniProt P53341); experiment: α-glucosidase inhibitory activity; format: biochemical; details: read-out: glucosidase inhibition IC50 ± SEM; mean ± SEM
# [2] = system: Balb/C mice; experiment: acute toxicity study in mice; format: in vivo; details: for mortality: maximum oral dose of 2000 mg/kg (b.w.); for toxic effects (diarrhea, convulsions, lethargy, sleeping, salivation, tremor): oral up to 2000 mg/kg, observed daily for 2 weeks
# Method in brief: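 Two-phase modified Lorke protocol in Balb/C mice (20–25 g), four per group. Phase 1: control given Tween-80 (2%); other groups received oral test compound at 100, 500 or 1000 mg/kg. Phase 2: oral doses of 1250, 1500 and 2000 mg/kg. Animals observed for the first 24 h, then daily for 2 weeks for diarrhea, convulsions, lethargy, sleeping, salivation and tremors, with mortality monitored.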
# [3] = system: overnight fasted normal rats; experiment: oral glucose tolerance test; format: in vivo, Wistar albino rats; details: OGTT, glucose 3 g/kg oral
# [4] = system: streptozotocin-induced diabetic Wistar rats; experiment: antidiabetic activity: blood glucose in STZ-induced diabetes; format: in vivo, Wistar albino rats
# Method in brief: (§1)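 Male Wistar albino rats (170–200 g, 8–10 weeks), fasted overnight, given STZ 50 mg/kg i.p. in 0.1 M citrate buffer, then 10% glucose for 3 days. Tail-vein glucose by glucometer at 72 h; >250 mg/dL counted as diabetic. Body weight and blood glucose on days 1, 7, 14, 21 and 28. Means ± SEM, one-way ANOVA with Dunnett's test.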
# [5] = body weight of STZ-induced diabetic rats; format: in vivo, Wistar albino rats; details: for body weight, day 1: day 1, in g (unit assumed); for body weight, day 7: day 7, in g (unit assumed); for body weight, day 14: day 14, in g (unit assumed); for body weight, day 21: day 21, in g (unit assumed); for body weight, day 28: day 28, in g (unit assumed)
# Method in brief: as §1
# [6] = system: streptozotocin-induced diabetic Wistar rats; experiment: lipid profile in streptozotocin-induced diabetes; format: in vivo, Wistar albino rats; details: STZ-diabetic rats
# Method in brief: (§2)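 STZ-diabetic Wistar rats (n = 8 per group) received test compound at 10 or 20 mg/kg p.o., or glibenclamide 500 μg/kg p.o., once daily for 28 days; controls received vehicle. On day 28, rats were anesthetised with pentobarbital sodium (35 mg/kg) and blood was drawn by cardiac puncture. Serum ALP, SGPT, SGOT, LDL, HDL, TG, total cholesterol, creatinine and insulin were measured. Means ± SEM, one-way ANOVA with Dunnett's test.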
# [7] = system: streptozotocin-induced diabetic Wistar rats; experiment: serum profile; format: in vivo, Wistar albino rats; details: STZ-diabetic rats; for (ALP) IU / (SGOT) IU / (SGPT) IU: serum
# Method in brief: as §2
# [8] = 20 mg/kg p.o. once daily, day 28, 20 mg/kg
# Chain of α-glucosidase (P53341 whole entry): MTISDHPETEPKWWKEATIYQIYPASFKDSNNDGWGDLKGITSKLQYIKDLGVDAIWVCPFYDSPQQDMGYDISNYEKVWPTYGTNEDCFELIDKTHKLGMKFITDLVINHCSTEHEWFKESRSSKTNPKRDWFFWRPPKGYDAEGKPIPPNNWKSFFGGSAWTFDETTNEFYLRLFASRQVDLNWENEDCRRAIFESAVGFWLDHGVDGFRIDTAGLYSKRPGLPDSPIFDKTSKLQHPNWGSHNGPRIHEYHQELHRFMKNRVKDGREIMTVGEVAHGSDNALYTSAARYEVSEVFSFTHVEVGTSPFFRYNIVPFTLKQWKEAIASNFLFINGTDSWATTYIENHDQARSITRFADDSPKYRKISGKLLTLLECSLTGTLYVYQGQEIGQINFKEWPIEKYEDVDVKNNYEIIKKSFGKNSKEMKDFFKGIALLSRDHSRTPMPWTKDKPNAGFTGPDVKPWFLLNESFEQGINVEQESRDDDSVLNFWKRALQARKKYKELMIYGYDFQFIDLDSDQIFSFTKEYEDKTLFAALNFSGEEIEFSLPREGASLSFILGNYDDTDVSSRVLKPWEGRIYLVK
substance,measurement,setting,value
"2-(4-(Benzyloxy)-3-methoxyphenyl)-4-(p-tolyl)-2,3-dihydrobenzo[b][1,5]thiazepine [12B]",IC50,[1],3.79 ± 0.22 µM
same,mortality,[2],no mortality
same,"toxic effects (diarrhea, convulsions, lethargy, sleeping, salivation, tremor)",[2],no toxic effects
same,"blood glucose level, 0 min",[3]; dose 10 mg/kg,101.67 ± 4.55 mg/dL
same,"blood glucose level, 30 min",[3]; dose 10 mg/kg,121.63 ± 4.56 mg/dL
same,"blood glucose level, 60 min",[3]; dose 10 mg/kg,122.02 ± 4.66 mg/dL
same,"blood glucose level, 90 min",[3]; dose 10 mg/kg,115.31 ± 4.61 mg/dL
same,"blood glucose level, 120 min",[3]; dose 10 mg/kg,114.19 ± 4.61 mg/dL
same,"blood glucose level, 0 min",[3]; dose 20 mg/kg,105.59 ± 4.61 mg/dL
same,"blood glucose level, 30 min",[3]; dose 20 mg/kg,117.38 ± 4.01 mg/dL
same,"blood glucose level, 60 min",[3]; dose 20 mg/kg,117.61 ± 4.60 mg/dL
same,"blood glucose level, 90 min",[3]; dose 20 mg/kg,110.71 ± 4.91 mg/dL
same,"blood glucose level, 120 min",[3]; dose 20 mg/kg,111.21 ± 4.31 mg/dL
same,"blood glucose level, day 1",[4]; 10 mg/kg p.o. once daily,371.67 ± 4.66 mg/dL
same,"blood glucose level, day 7","[4]; 10 mg/kg p.o. once daily, day 7",301.41 ± 4.56 mg/dL
same,"blood glucose level, day 14","[4]; 10 mg/kg p.o. once daily, day 14",209.60 ± 4.22 mg/dL
same,"blood glucose level, day 21","[4]; 10 mg/kg p.o. once daily, day 21",152.56 ± 4.71 mg/dL
same,"blood glucose level, day 28","[4]; 10 mg/kg p.o. once daily, day 28, 10 mg/kg",138.92 ± 4.67 mg/dL
same,"blood glucose level, day 1",[4]; 20 mg/kg p.o. once daily,369.56 ± 4.56 mg/dL
same,"blood glucose level, day 7","[4]; 20 mg/kg p.o. once daily, day 7",237.11 ± 4.39 mg/dL
same,"blood glucose level, day 14","[4]; 20 mg/kg p.o. once daily, day 14",167.49 ± 5.02 mg/dL
same,"blood glucose level, day 21","[4]; 20 mg/kg p.o. once daily, day 21",131.69 ± 4.77 mg/dL
same,"blood glucose level, day 28",[4]; [8],114.74 ± 5.09 mg/dL
same,"body weight, day 1",[5]; 10 mg/kg,187.5 ± 4.39
same,"body weight, day 7",[5]; 10 mg/kg,185.1 ± 4.71
same,"body weight, day 14",[5]; 10 mg/kg,184.5 ± 4.06
same,"body weight, day 21",[5]; 10 mg/kg,187.0 ± 4.39
same,"body weight, day 28",[5]; 10 mg/kg,173.9 ± 4.28
same,"body weight, day 1",[5]; 20 mg/kg,189.7 ± 4.08
same,"body weight, day 7",[5]; 20 mg/kg,184.7 ± 4.66
same,"body weight, day 14",[5]; 20 mg/kg,187.1 ± 4.11
same,"body weight, day 21",[5]; 20 mg/kg,189.3 ± 4.60
same,"body weight, day 28",[5]; 20 mg/kg,175.3 ± 5.01
same,HDL,[6]; 10 mg/kg for 28 days,45.91 ± 2.70 mg/dL
same,TG,[6]; 10 mg/kg for 28 days,149.81 ± 4.60 mg/dL
same,LDL,"[6]; 10 mg/kg for 28 days, 10 mg/kg",134.89 ± 4.33 mg/dL
same,total CH,"[6]; 10 mg/kg for 28 days, 10 mg/kg",152.11 ± 4.11 mg/dL
same,HDL,[6]; 20 mg/kg for 28 days,53.24 ± 2.08 mg/dL
same,TG,[6]; 20 mg/kg for 28 days,117.97 ± 4.01 mg/dL
same,LDL,"[6]; 20 mg/kg for 28 days, 20 mg/kg",113.71 ± 4.16 mg/dL
same,total CH,"[6]; 20 mg/kg for 28 days, 20 mg/kg",136.03 ± 4.39 mg/dL
same,insulin level,[7]; 10 mg/kg for 28 days,0.651 ± 0.34 ng/mL
same,serum creatinine,[7]; 10 mg/kg for 28 days,0.90 ± 0.30 mg/dL
same,(ALP) IU,[7]; 10 mg/kg for 28 days,215.19 ± 4.10 IU
same,(SGOT) IU,[7]; 10 mg/kg for 28 days,26.01 ± 2.01 IU
same,(SGPT) IU,[7]; 10 mg/kg for 28 days,26.53 ± 2.38 IU
same,insulin level,[7]; 20 mg/kg for 28 days,0.660 ± 0.30 ng/mL
same,serum creatinine,[7]; 20 mg/kg for 28 days,0.80 ± 0.38 mg/dL
same,(ALP) IU,[7]; 20 mg/kg for 28 days,205.93 ± 4.67 IU
same,(SGOT) IU,[7]; 20 mg/kg for 28 days,22.91 ± 2.87 IU
same,(SGPT) IU,[7]; 20 mg/kg for 28 days,23.35 ± 2.54 IU
"1-Phenyl-3-(4-(4-(p-tolyl)-2,3-dihydrobenzo[b][1,5]thiazepin-2-yl)phenyl)prop-2-en-1-one [6B]",IC50,[1],3.63 ± 0.36 µM
same,mortality,[2],no mortality
same,"toxic effects (diarrhea, convulsions, lethargy, sleeping, salivation, tremor)",[2],no toxic effects
same,"blood glucose level, 0 min",[3]; dose 10 mg/kg,103.41 ± 4.05 mg/dL
same,"blood glucose level, 30 min",[3]; dose 10 mg/kg,125.39 ± 4.10 mg/dL
same,"blood glucose level, 60 min",[3]; dose 10 mg/kg,120.41 ± 4.81 mg/dL
same,"blood glucose level, 90 min",[3]; dose 10 mg/kg,112.61 ± 4.81 mg/dL
same,"blood glucose level, 120 min",[3]; dose 10 mg/kg,114.91 ± 4.59 mg/dL
same,"blood glucose level, 0 min",[3]; dose 20 mg/kg,100.93 ± 4.11 mg/dL
same,"blood glucose level, 30 min",[3]; dose 20 mg/kg,119.91 ± 4.62 mg/dL
same,"blood glucose level, 60 min",[3]; dose 20 mg/kg,121.66 ± 4.31 mg/dL
same,"blood glucose level, 90 min",[3]; dose 20 mg/kg,111.22 ± 4.21 mg/dL
same,"blood glucose level, 120 min",[3]; dose 20 mg/kg,109.78 ± 5.01 mg/dL
same,"blood glucose level, day 1",[4]; 10 mg/kg p.o. once daily,381.40 ± 4.30 mg/dL
same,"blood glucose level, day 7","[4]; 10 mg/kg p.o. once daily, day 7, 10 mg/kg",280.90 ± 4.66 mg/dL
same,"blood glucose level, day 14","[4]; 10 mg/kg p.o. once daily, day 14, 10 mg/kg",205.31 ± 4.01 mg/dL
same,"blood glucose level, day 21","[4]; 10 mg/kg p.o. once daily, day 21, 10 mg/kg",150.45 ± 4.92 mg/dL
same,"blood glucose level, day 28","[4]; 10 mg/kg p.o. once daily, day 28",135.67 ± 3.89 mg/dL
same,"blood glucose level, day 1",[4]; 20 mg/kg p.o. once daily,380.30 ± 4.78 mg/dL
same,"blood glucose level, day 7","[4]; 20 mg/kg p.o. once daily, day 7, 20 mg/kg",228.44 ± 5.06 mg/dL
same,"blood glucose level, day 14","[4]; 20 mg/kg p.o. once daily, day 14, 20 mg/kg",166.09 ± 4.46 mg/dL
same,"blood glucose level, day 21","[4]; 20 mg/kg p.o. once daily, day 21, 20 mg/kg",129.71 ± 4.09 mg/dL
same,"blood glucose level, day 28",[4]; [8],111.81 ± 4.08 mg/dL
same,"body weight, day 1",[5]; 10 mg/kg,190.0 ± 3.98
same,"body weight, day 7",[5]; 10 mg/kg,182.5 ± 4.19
same,"body weight, day 14",[5]; 10 mg/kg,187.1 ± 4.88
same,"body weight, day 21",[5]; 10 mg/kg,183.4 ± 4.60
same,"body weight, day 28",[5]; 10 mg/kg,180.9 ± 4.23
same,"body weight, day 1",[5]; 20 mg/kg,194.1 ± 4.41
same,"body weight, day 7",[5]; 20 mg/kg,189.3 ± 4.61
same,"body weight, day 14",[5]; 20 mg/kg,190.3 ± 4.71
same,"body weight, day 21",[5]; 20 mg/kg,186.7 ± 3.96
same,"body weight, day 28",[5]; 20 mg/kg,184.3 ± 4.33
same,LDL,[6]; 10 mg/kg for 28 days,130.21 ± 3.99 mg/dL
same,TG,[6]; 10 mg/kg for 28 days,145.21 ± 4.98 mg/dL
same,total CH,[6]; 10 mg/kg for 28 days,151.07 ± 4.92 mg/dL
same,HDL,"[6]; 10 mg/kg for 28 days, 10 mg/kg",44.89 ± 3.01 mg/dL
same,LDL,[6]; 20 mg/kg for 28 days,113.41 ± 4.71 mg/dL
same,TG,[6]; 20 mg/kg for 28 days,116.82 ± 4.41 mg/dL
same,total CH,[6]; 20 mg/kg for 28 days,137.11 ± 3.71 mg/dL
same,HDL,"[6]; 20 mg/kg for 28 days, 20 mg/kg",52.07 ± 2.69 mg/dL
same,insulin level,[7]; 10 mg/kg for 28 days,0.658 ± 0.31 ng/mL
same,serum creatinine,[7]; 10 mg/kg for 28 days,0.82 ± 0.22 mg/dL
same,(ALP) IU,[7]; 10 mg/kg for 28 days,214.19 ± 4.11 IU
same,(SGOT) IU,[7]; 10 mg/kg for 28 days,25.81 ± 2.16 IU
same,(SGPT) IU,[7]; 10 mg/kg for 28 days,25.90 ± 2.11 IU
same,insulin level,[7]; 20 mg/kg for 28 days,0.667 ± 0.40 ng/mL
same,serum creatinine,[7]; 20 mg/kg for 28 days,0.75 ± 0.30 mg/dL
same,(ALP) IU,[7]; 20 mg/kg for 28 days,204.71 ± 4.13 IU
same,(SGOT) IU,[7]; 20 mg/kg for 28 days,22.31 ± 2.17 IU
same,(SGPT) IU,[7]; 20 mg/kg for 28 days,23.01 ± 2.11 IU
